Test results from ChEMBL document CHEMBL1138561, “Synthesis of novel N-protected hydrophobic phenylalanines and their application in potential antibacterials” (2009).
In brackets after ≈: the same amount, converted by molar mass.

Tests used:
[1] = test system: Enterococcus faecalis; test: Antibacterial activity against vancomycin-sensitive Enterococcus faecalis; assay type: functional
Method in brief: (§1)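 Broth microdilution in Mueller–Hinton medium, with the inoculum a 1/10 dilution of seed culture. Peptoids were dissolved in 50% MeOH/H2O to 1 mg/mL, added to the top row and serially diluted down the plate. Plates were incubated at 37 °C with shaking at 100 rpm for 18 h, with two peptoids per plate.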

[2] = test system: Staphylococcus aureus; test: Antibacterial activity against Staphylococcus aureus ATCC 6538 after 18 hrs; assay type: functional; conditions: ATCC 6538, 18 h; method in brief: as §1

| SMILES | MIC [1] | MIC [2] |
| --- | --- | --- |
| C=CCOc1ccc(C[C@H](NC(C)=O)C(=O)N[C@@H](CCCCN)C(=O)N[C@H](CCCNC(=N)N)C(=O)N[C@@H](CC=C)C(=O)OCc2ccccc2)cc1.Cl.Cl | > 125 µg/mL | > 125 µg/mL |
| C=CC[C@H](NC(=O)[C@@H](CCCNC(=N)N)NC(=O)[C@H](CCCCN)NC(=O)[C@H](Cc1ccc(-c2cc3ccccc3c3ccccc23)cc1)NC(C)=O)C(=O)OCc1ccccc1.Cl.Cl | > 125 µg/mL | 7.8 µg/mL |
| C=CC[C@H](NC(=O)[C@H](CCCCN)NC(=O)[C@H](Cc1ccc(-c2c3ccccc3cc3ccccc23)cc1)NC(C)=O)C(=O)OC.Cl | > 125 µg/mL | 31.3 µg/mL |
| C=CC[C@H](NC(=O)[C@H](CCCCN)NC(=O)[C@H](Cc1ccc(-c2cc3ccccc3c3ccccc23)cc1)NC(C)=O)C(=O)OC.Cl | > 125 µg/mL | 15.6 µg/mL |
| C=CC[C@H](NC(=O)[C@@H](CCCNC(=N)N)NC(=O)[C@H](CCCCN)NC(=O)[C@H](Cc1ccc(-c2c3ccccc3cc3ccccc23)cc1)NC(C)=O)C(=O)OCc1ccccc1.Cl.Cl | > 125 µg/mL | 15.6 µg/mL |
| CN[C@H](CC(C)C)C(=O)N[C@H]1C(=O)N[C@@H](CC(N)=O)C(=O)N[C@H]2C(=O)N[C@H]3C(=O)N[C@H](C(=O)N[C@H](C(=O)O)c4cc(O)cc(O)c4-c4cc3ccc4O)[C@H](O)c3ccc(c(Cl)c3)Oc3cc2cc(c3O[C@@H]2O[C@H](CO)[C@@H](O)[C@H](O)[C@H]2O[C@H]2C[C@](C)(N)[C@H](O)[C@H](C)O2)Oc2ccc(cc2Cl)[C@H]1O [VANCOMYCIN] | – | 1.95 µg/mL (≈ 1.35 µM) |
